Laboratory results as given in ChEMBL document CHEMBL1153146, “Novel potent apoA-I peptide mimetics that stimulate cholesterol efflux and pre-beta particle formation in vitro” (Bioorg Med Chem Lett, 2010).
In brackets after ≈: the same amount, converted by molar mass. Non-standard residues stand in square brackets, D forms with d. Residues, ends and D or L forms follow the SMILES beside them. Aib = CC(C)(N)C(=O)O

How the values were obtained:
[1] = tested on: Plasma; assay: Incorporation into HDL fraction in wild type mouse plasma at 0.25 mg/ml after 2 hrs by size exclusion chromatography analysis
[2] = tested on: Plasma; assay: Increase in pre-beta-HDL level in human plasma after 1 hr by ELISA; type: functional, cell-free
Method in brief: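 Peptides were titrated into human plasma, with concentrations expressed in µg/ml, and pre-β-HDL was read out by ELISA using a pre-β antibody.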

[3] = Toxicity in human RBC assessed as hemolysis; type: cell-based, Erythrocyte; details: red blood cells (RBC)
Method in brief: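 Red blood cell lysis assay; cytotoxicity reported as IC50 in µM.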

[4] = tested on: RAW264.7; assay: Cytotoxicity against mouse RAW264.7 cells after 24 hrs by MTT assay; type: cell-based; details: RAW264.7, 24 h
Method in brief: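 RAW macrophage cytotoxicity examined at peptide concentrations up to 160 µM.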

[5] = tested on: RAW264.7; assay: Induction of [3H]cholesterol efflux in mouse RAW264.7 cells after 24 hrs by scintillation counting; type: functional, cell-based; details: Mus musculus, RAW264.7; read-out: EC50
Method in brief: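 Cholesterol efflux from RAW macrophages; EC50 reported in µM as the mean of three experiments.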

[6] = tested on: RAW264.7; assay: Induction of [3H]cholesterol efflux in mouse RAW264.7 cells at 30 uM after 24 hrs by scintillation counting; type: functional, cell-based
[7] = tested on: RAW264.7; assay: Induction of [3H]cholesterol efflux in mouse RAW264.7 cells at 100 uM after 24 hrs by scintillation counting; type: functional, cell-based
[8] = Toxicity in human RBC assessed as minimum lytic concentration; type: cell-based; details: erythrocyte

| Structure (SMILES) | IC50 [3] [µM] | IC50 [4] [µM] | MLC [8] [µg/mL] | other results |
| --- | --- | --- | --- | --- |
| C=CCCCCC[C@H](NC(=O)[C@H](CCC(=O)O)NC(=O)[C@H](CC(N)=O)NC(=O)[C@H](CC(C)C)NC(=O)[C@H](CCCCN)NC(=O)[C@H](CCC(=O)O)NC(=O)[C@H](CCCNC(=N)N)NC(=O)[C@@H](CCCCC=C)NC(=O)[C@H](CCC(=O)O)NC(=O)[C@H](CC(=O)O)NC(=O)[C@H](CC(C)C)NC(=O)[C@@H](NC(=O)[C@@H]1CCCN1)C(C)C)C(=O)N[C@@H](CC(C)C)C(=O)N[C@@H](CCC(=O)O)C(=O)N[C@@H](C)C(=O)N[C@@H](CC(C)C)C(=O)N[C@@H](CCCCN)C(=O)N[C@@H](CCC(N)=O)C(=O)N[C@@H](CCCCN)C(=O)N[C@@H](CC(C)C)C(=O)N[C@@H](CCCCN)C(=O)O | > 160 | > 160 |  | IC50 [1]: Active; IC50 [2]: Active; EC50 [5]: 0.8 µM |
| C=CCCC[C@H](NC(=O)[C@H](CCC(=O)O)NC(=O)[C@H](CC(N)=O)NC(=O)[C@H](CC(C)C)NC(=O)[C@H](CCCC=C)NC(=O)[C@H](CCC(=O)O)NC(=O)[C@H](CCCNC(=N)N)NC(=O)[C@H](Cc1ccccc1)NC(=O)[C@H](CCC(=O)O)NC(=O)[C@H](CC(=O)O)NC(=O)[C@H](CC(C)C)NC(=O)[C@@H](NC(=O)[C@@H]1CCCN1)C(C)C)C(=O)N[C@@H](CC(C)C)C(=O)N[C@@H](CCC(=O)O)C(=O)N[C@@H](C)C(=O)N[C@@H](CC(C)C)C(=O)N[C@@H](CCCCN)C(=O)N[C@@H](CCC(N)=O)C(=O)N[C@@H](CCCCN)C(=O)N[C@@H](CC(C)C)C(=O)N[C@@H](CCCCN)C(=O)O | > 160 | > 160 |  | cholesterol efflux [6]: 7% |
| CC(C)C[C@H](NC(=O)[C@H](C)NC(=O)[C@H](CCC(=O)O)NC(=O)[C@H](CC(C)C)NC(=O)C(C)(C)NC(=O)[C@H](CCC(=O)O)NC(=O)[C@H](CC(N)=O)NC(=O)[C@H](CC(C)C)NC(=O)[C@H](CCCCN)NC(=O)[C@H](CCC(=O)O)NC(=O)[C@H](CCCNC(=N)N)NC(=O)[C@H](Cc1ccccc1)NC(=O)[C@H](CCC(=O)O)NC(=O)[C@H](CC(=O)O)NC(=O)[C@H](CC(C)C)NC(=O)[C@@H](NC(=O)[C@@H]1CCCN1)C(C)C)C(=O)N[C@@H](CCCCN)C(=O)N[C@@H](CCC(N)=O)C(=O)N[C@@H](CCCCN)C(=O)N[C@@H](CC(C)C)C(=O)N[C@@H](CCCCN)C(=O)O (H-PVLDEFREKLNE[Aib]LEALKQKLK-OH) | > 160 | > 160 |  | cholesterol efflux [7]: 6% |
| C[C@@H]1[C@H](O)[C@@H](C)/C=C/C=C/C=C/C=C/C=C/C=C/C=C/[C@H](O[C@@H]2O[C@H](C)[C@@H](O)[C@H](N)[C@@H]2O)C[C@@H]2O[C@](O)(C[C@@H](O)C[C@@H](O)[C@H](O)CC[C@@H](O)C[C@@H](O)CC(=O)O[C@H]1C)C[C@H](O)[C@H]2C(=O)O [AMPHOTERICIN B] |  |  | 2 (≈ 2.16 µM) |  |
| O=C(N[C@H](CO)[C@H](O)c1ccc([N+](=O)[O-])cc1)C(Cl)Cl [CHLORAMPHENICOL] |  |  | > 64 |  |
